Measured values of several laboratories.
Lines come from different studies, so protocols differ.
Target: Adenosine receptor A2a (ADORA2A, Homo sapiens, UniProt P29274)
Observed: ligand displacement
Method: radioligand

c1coc(-c2nc3cc(CCN4CCOCC4)ccc3o2)c1 — Ki (cell membranes): 11000 nM
CCCCCCN1CCCn2c1nc1c2c(=O)n(C)c(=O)n1C — Ki (cell membranes): 2070 nM
Cc1cccc(-c2nc(N)n(C(=O)CCc3ccccc3)n2)c1 — Ki (cell membranes): 250 nM
C=CN1CCCn2c1nc1c2c(=O)n(C)c(=O)n1C — Ki (cell membranes): > 10000 nM
Nc1nc(I)nc2c1ncn2[C@H]1[C@H](O)[C@H](O)[C@]2(CCl)C[C@H]12 — Ki: 5350 nM
c1ccc2[nH]c(-c3nc4ccccc4[nH]3)nc2c1 — Ki (cell membranes): 140 nM
CNC(=O)[C@@]12C[C@@H]1[C@@H](n1cnc3c(NCc4cccc(C#CCCCCCc5cn(-c6ccc(F)c(N)c6)nn5)c4)nc(Cl)nc31)[C@H](O)[C@@H]2O — Ki (cell membranes): 550 nM
c1coc(-c2nc3cc(CCN4CCCCC4)ccc3o2)c1 — Ki (cell membranes): 7000 nM
C#CCCCCC(=O)NCCNC(=O)COc1ccc(-c2nc3c([nH]2)c(=O)n(CCC)c(=O)n3CCC)cc1 — Ki (cell membranes): 23.2 nM
CCNC(=O)[C@H]1O[C@@H](n2cnc3c(N)nc(NN=C[C@H]4CCC=CO4)nc32)[C@H](O)[C@@H]1O — Ki: 3.76 nM
OC[C@@]12C[C@@H]1[C@@H](n1cnc3c(N[C@@H](C4CCC4)C4CC4)nc(I)nc31)[C@H](O)[C@@H]2O — Ki: 3080 nM
Nc1nc(-c2ccccc2Cl)nn1C(=O)CCc1ccccc1 — Ki (cell membranes): 630 nM
